Source: ChEMBL document CHEMBL4304822, “Mitochondrial-targeted Hsp90 C-terminal inhibitors manifest anti-proliferative activity” (Bioorg Med Chem Lett, 2019)
The source made the active and inactive calls. The calls are words filed in the database; no cut-off is given here.

How the values were obtained:
MCF7 [1] = experiment: Antiproliferative activity against human MCF7 cells by MTT assay; assay type: functional, cell-based
SK-BR-3 [2] = experiment: Antiproliferative activity against human SKBR3 cells by MTT assay; assay type: functional, cell-based
PC-3 = experiment: Antiproliferative activity against human PC3 cells by MTT assay; assay type: functional, cell-based
HCT-116 = experiment: Antiproliferative activity against human HCT116 cells by MTT assay; assay type: functional, cell-based
[3] = Drug uptake in mitochondria in human PC3 cells incubated for 24 hrs by LC/MS analysis; assay type: ADME; conditions: pc-3, 24 h
In short: (§1)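 PC3 cells treated for 24 h, then separated into subcellular fractions; the compound in each isolated fraction was quantified by LC-MS.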

MCF7 [4] = experiment: Ratio of IC50 for N-(7-(3-(dimethylamino)propoxy)-8-methyl-2-oxo-2H-chromen-3-yl)-3',6-dimethoxybiphenyl-3-carboxamide to IC50 for test compound for antiproliferative activity against human MCF7 cells; assay type: functional
[5] = Drug uptake in cytoplasm in human PC3 cells assessed as lowered drug accumulation incubated for 24 hrs by LC/MS analysis; assay type: ADME, subcellular; conditions: pc-3, 24 h; in short: as §1
Heat shock protein HSP90 [6] = molecular target: T1, Heat shock protein HSP90 (Homo sapiens, UniProt P07900+P08238); experiment: Inhibition of HSP90 […] in human SKBR3 cells assessed as induction of heat shock response by measuring increase in HSP70 protein level at 0.5 to 5 times antiproliferative IC50 incubated for 24 hrs by Western blot analysis; assay type: cell-based
Heat shock protein HSP90 [7] = molecular target: T1, Heat shock protein HSP90; experiment: Inhibition of HSP90 at C-terminus in human SKBR3 cells assessed as induction of Raf1 protein degradation at 0.5 to 5 times antiproliferative IC50 incubated for 24 hrs by Western blot analysis; assay type: cell-based
Heat shock protein HSP90 [8] = molecular target: T1, Heat shock protein HSP90; experiment: Inhibition of HSP90 at C-terminus in human SKBR3 cells assessed as induction of CDK4 protein degradation at 0.5 to 5 times antiproliferative IC50 incubated for 24 hrs by Western blot analysis; assay type: cell-based
Heat shock protein HSP90 [9] = molecular target: T1, Heat shock protein HSP90; experiment: Inhibition of HSP90 at C-terminus in human SKBR3 cells assessed as Her2 protein degradation at 0.5 to 5 times antiproliferative IC50 incubated for 24 hrs by Western blot analysis; assay type: cell-based
Heat shock protein HSP90 [10] = molecular target: T1, Heat shock protein HSP90; experiment: Inhibition of HSP90 at C-terminus in human SKBR3 cells assessed as AKT protein degradation at 0.5 to 5 times antiproliferative IC50 incubated for 24 hrs by Western blot analysis; assay type: cell-based
MCF7 [11] = experiment: Ratio of IC50 for N-(4'-(3-(dimethylamino)propoxy)biphenyl-4-yl)-3',6-dimethoxybiphenyl-3-carboxamide to IC50 for test compound for antiproliferative activity against human MCF7 cells; assay type: functional
SK-BR-3 [12] = experiment: Ratio of IC50 for N-(4'-(3-(dimethylamino)propoxy)biphenyl-4-yl)-3',6-dimethoxybiphenyl-3-carboxamide to IC50 for test compound for antiproliferative activity against human SKBR3 cells; assay type: functional
MCF7 [13] = experiment: Ratio of IC50 for N-((1r,4r)-4-(4-(3-(dimethylamino)propoxy)phenyl)cyclohexyl)-3',6-dimethoxybiphenyl-3-carboxamide to IC50 for test compound for antiproliferative activity against human MCF7 cells; assay type: functional

IC50 (MCF7 [1]) [µM] | IC50 (SK-BR-3 [2]) [µM] | IC50 (PC-3) [µM] | IC50 (HCT-116) [µM] | Drug uptake [3] | Drug uptake [5] | inhibition (Heat shock protein HSP90 [7]) | inhibition (Heat shock protein HSP90 [8]) | inhibition (Heat shock protein HSP90 [9]) | inhibition (Heat shock protein HSP90 [10]) | SMILES | Ratio IC50 (MCF7 [4]) | Activity (Heat shock protein HSP90 [6]) | Ratio IC50 (MCF7 [11]) | Ratio IC50 (SK-BR-3 [12]) | Ratio IC50 (MCF7 [13])
2.14 | 2.03 | 3.53 | 1.49 | Active | – | – | – | – | – | COc1cccc(-c2cc(C(=O)Nc3ccc(-c4ccc(OCCCN(C)C)cc4)cc3)ccc2OC)c1 | – | – | – | – | –
0.8 | 0.31 | 1.94 | 0.64 | Active | Active | Active | Active | inactive | inactive | COc1cccc(-c2cc(C(=O)Nc3cc4ccc(OCCC[P+](c5ccccc5)(c5ccccc5)c5ccccc5)c(C)c4oc3=O)ccc2OC)c1.[Br-] | 2 | Non-Toxic | – | – | –
1.8 | 0.85 | 1.01 | 0.83 | Active | – | – | – | – | – | COc1cccc(-c2cc(C(=O)Nc3cc4ccc(OCCCN(C)C)c(C)c4oc3=O)ccc2OC)c1 | – | – | – | – | –
0.34 | 0.25 | – | – | Active | – | – | – | – | – | COc1cccc(-c2cc(C(=O)N[C@H]3CC[C@H](c4ccc(OCCCN(C)C)cc4)CC3)ccc2OC)c1 | – | – | – | – | –
0.93 | 0.21 | 2.94 | 0.45 | Active | Active | Active | Active | inactive | inactive | COc1cccc(-c2cc(C(=O)Nc3ccc(-c4ccc(OCCC[P+](c5ccccc5)(c5ccccc5)c5ccccc5)cc4)cc3)ccc2OC)c1.[Br-] | – | Non-Toxic | 2 | 10 | –
0.17 | 0.23 | 1.56 | 0.38 | Active | Active | Active | – | inactive | inactive | COc1cccc(-c2cc(C(=O)N[C@H]3CC[C@H](c4ccc(OCCC[P+](c5ccccc5)(c5ccccc5)c5ccccc5)cc4)CC3)ccc2OC)c1.[Br-] | – | Non-Toxic | – | – | 2
